For 19 compounds, inhibition and IC50 results are on record in ChEMBL document CHEMBL1150430, “Flavonoids for controlling starch digestion: structural requirements for inhibiting human alpha-amylase” (J Med Chem, 2008).

SMILES strings stand for the structures.

In test [1] the target is T1, Alpha-amylase 1A (Homo sapiens) (UniProt P0DUB6).
T1 sequence (whole entry): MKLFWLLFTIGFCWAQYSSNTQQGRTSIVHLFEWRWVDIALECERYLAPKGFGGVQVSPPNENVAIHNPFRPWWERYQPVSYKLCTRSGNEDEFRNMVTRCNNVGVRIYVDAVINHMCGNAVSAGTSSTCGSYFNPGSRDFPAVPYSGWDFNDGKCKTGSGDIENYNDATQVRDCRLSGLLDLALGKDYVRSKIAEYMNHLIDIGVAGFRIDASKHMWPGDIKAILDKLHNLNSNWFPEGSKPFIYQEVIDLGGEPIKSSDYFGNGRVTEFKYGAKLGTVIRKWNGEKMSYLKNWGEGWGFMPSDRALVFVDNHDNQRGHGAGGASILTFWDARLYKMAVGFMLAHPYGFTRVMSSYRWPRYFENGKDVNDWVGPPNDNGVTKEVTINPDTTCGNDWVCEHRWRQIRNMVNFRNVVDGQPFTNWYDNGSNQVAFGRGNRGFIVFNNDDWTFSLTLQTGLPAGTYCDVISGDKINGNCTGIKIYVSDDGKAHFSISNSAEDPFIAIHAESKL
Put plainly: (§1) Inhibition of human salivary alpha-amylase. Particulars: concentration not given here. Put shortly: (§2)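 Human salivary α-amylase (type IX-A), diluted in water on the day of use, preincubated 30 min with test compound in 50 mM NaH2PO4/50 mM NaCl/0.5 mM CaCl2/0.1% BSA, pH 6.0 (DMSO stocks). Reducing sugar by Nelson-Somogyi, A540; IC50 and maximum % inhibition.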

A further test deals with T2, Alpha-amylase 1A (Homo sapiens, UniProt P0DUB6).
T2 sequence (P0DUB6 whole entry): T1 sequence (whole entry)
The test is described as §1. Put shortly: as §2

On to `COc1ccc(-c2cc(=O)c3c(O)cc(O)cc3o2)cc1`, for which the inhibition (as a rule, the change of the read-out against control, counted positive when it falls) in test [1] worked out at 14.1%.
Still for that read-out and setting: then `COc1ccc([C@@H]2CC(=O)c3c(O)cc(O)cc3O2)cc1O`, with 39.8%.
The same measure, in the same setting: then `O=c1c(-c2ccc(O)cc2)coc2cc(O)ccc12`, with 23.3%; and `COc1cc(-c2oc3cc(O)cc(O)c3c(=O)c2O)ccc1O`, with 35.4%.
Compound `O=c1c(O)c(-c2cc(O)c(O)c(O)c2)oc2cc(O)cc(O)c12` [MYRICETIN] came in with an inhibition in test [1] of 79%. In addition, half-maximal inhibition at Alpha-amylase 1A (IC50) required 30.2 µM.
On to `COc1cc(O)c2c(=O)cc(-c3ccc(O)cc3)oc2c1`, for which, in test [1], the inhibition is 17.5%.
For `Oc1cc(O)c2c(c1)O[C@H](c1ccc(O)c(O)c1)[C@H](O)C2`, the inhibition in test [1] came to 10.3%.
The same measure, in the same setting: the figure for `COc1cc(O)c2c(=O)c(O)c(-c3ccc(O)c(O)c3)oc2c1` is 8.1%.
The compound `O=c1c(O)c(-c2ccc(O)c(O)c2)oc2cc(O)c(O)c(O)c12` [QUERCETAGETIN] yielded an inhibition in test [1] of 97.6%. On Alpha-amylase 1A, the IC50 (usually the concentration that gives 50% inhibition) came out at 10.2 µM.
On the same counts, the results for `O=c1cc(-c2ccc(O)cc2)oc2cc(O)c(O)c(O)c12` [SCUTELLAREIN] are 98.4% and 9.64 µM.
For `O=c1cc(-c2ccc(O)c(O)c2)oc2cc(O)cc(O)c12` [LUTEOLIN] the same measures were 88.8% and 18.4 µM.
For `O=c1c(O)c(-c2ccc(O)c(O)c2)oc2cc(O)cc(O)c12` [QUERCETIN] the same measures were 82.1% and 21.4 µM.
In test [1], `O=C1C[C@@H](c2ccc(O)cc2)Oc2cc(O)cc(O)c21` displayed an inhibition of 26.8%.
On the same count and under the same terms, then `COc1ccc(-c2cc(=O)c3c(O)cc(O)cc3o2)cc1O`, with 19.2%; and `Oc1cc(O)c2c(c1)O[C@H](c1ccc(O)c(O)c1)[C@@H](O)C2`, with 13.1%.
The same measure, in the same setting: then `O=c1c(-c2ccc(O)cc2)coc2cc(O)cc(O)c12`, with 25.1%.
`O=c1c(O)c(-c2ccc(O)c(O)c2)oc2cc(O)ccc12` [FISETIN]: the inhibition in test [1] was 85.6%. Besides, the IC50 on Alpha-amylase 1A is 19.6 µM.
In test [1], `O=c1c(O)c(-c2ccc(O)cc2)oc2cc(O)cc(O)c12` yielded an inhibition of 34.5%.
In turn, `C[C@H]1O[C@H](O[C@H]2[C@H](O)[C@@H](O)[C@@H](O[C@H]3[C@H](O)[C@@H](O)[C@H](O)O[C@@H]3CO)O[C@@H]2CO)[C@H](O)[C@@H](O)[C@@H]1N[C@H]1C=C(CO)[C@@H](O)[C@H](O)[C@H]1O` had an inhibition in test [1] of 99.2%.
